RGS4 block: human RGS4 inhibition; actives 0.45% (n = 310,000); B-score at 10 µM; HEK293 M3R/RGS4 inducible, Fluo-4 calcium flux; stronger effect = higher value; triggered by carbachol at its EC20; P49798; AID 463165;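 active means B-score, a plate-corrected calcium signal, over three deviations above library mean, with baseline fluorescence within five deviations of library mean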;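 further: RGS4 expression induced by doxycycline in cells with stable M3 receptor; B-score is computed from the integrated fluorescence ratio over baseline after carbachol; higher B-score means a larger calcium signal and so more RGS4 inhibition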
Target sequence (P49798 whole entry, looked up): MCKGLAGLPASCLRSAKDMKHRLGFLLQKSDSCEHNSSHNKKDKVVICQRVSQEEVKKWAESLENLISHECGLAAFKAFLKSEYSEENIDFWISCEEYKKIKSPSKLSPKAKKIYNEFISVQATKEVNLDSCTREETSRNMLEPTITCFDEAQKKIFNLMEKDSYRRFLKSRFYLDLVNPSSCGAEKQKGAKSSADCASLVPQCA
RGS4 pot: potentiators or activators of RGS4; HEK293 M3R/inducible RGS4, carbachol calcium flux Fluo4; stronger effect = lower value; B-score at 10 µM; actives 0.92% (n = 310,000); AID 463111;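 active means B-score of the integrated calcium signal more than 4 SD below the library mean, with starting fluorescence not abnormally high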;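 further: negative B-score means reduced calcium response which marks RGS4 activation or potentiation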
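Material: Inducible-RGS4 HEK293 cells carrying M3 receptor; also added: carbachol at ECmax as muscarinic agonist stimulus; incubation: compound preincubation 20 min at room temperature before agonist; signal: Fluo4-AM (2 µM) calcium-flux fluorescence, kinetic read; measure: integrated calcium ratio converted to B score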
MrgX1 antagonist: human MrgX1 receptor antagonism, primary screen; actives 1.3% (n = 310,000); B-score at 10 µM; MRGX1-HEK293 calcium flux, Fluo-4, BAM8-22 antagonism; stronger effect = lower value; Q96LB2;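 active means calcium-response B-score plate-corrected more than 3 library SD below zero, starting fluorescence within 5 deviations, no agonist response on first addition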;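 further: peak minus trough fluorescence over baseline after final BAM8-22 challenge near maximal dose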
Target sequence (Q96LB2 whole entry, looked up): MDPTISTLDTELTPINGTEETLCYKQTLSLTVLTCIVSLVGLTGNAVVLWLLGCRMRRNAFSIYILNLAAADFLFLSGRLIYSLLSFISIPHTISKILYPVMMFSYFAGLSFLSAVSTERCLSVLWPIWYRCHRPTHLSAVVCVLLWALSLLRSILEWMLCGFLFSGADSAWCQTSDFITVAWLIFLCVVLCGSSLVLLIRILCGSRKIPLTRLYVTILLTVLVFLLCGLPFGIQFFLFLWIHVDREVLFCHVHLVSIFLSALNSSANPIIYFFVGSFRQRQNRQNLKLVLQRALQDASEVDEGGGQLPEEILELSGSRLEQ
MrgX1 agonist: agonists of human MrgX1 receptor; MrgX1-HEK293 cells, Fluo-4 calcium fluorescence, agonist mode; stronger effect = higher value; actives 0.44% (n = 310,000); AID 588627; B-score at 10 µM; Q96LB2;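 active means calcium response B-score plate-corrected fluorescence ratio at least 3 library SD, with starting fluorescence B-score inside 5 SD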
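Material – MrgX1-expressing HEK293 cells · Input – 15,000 cells seeded per well · Dosing – compound as first of three additions · Times – overnight seeding, then 1 h dark dye loading · Measured by – kinetic Fluo-4 NW fluorescence of intracellular calcium · Read-out – B-scored fluorescence response ratio · Benchmarks – positive and negative control wells on each plate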
MrgX1 PAM: human MrgX1 positive allosteric modulation, primary screen; MrgX1-HEK293, Fluo-4 calcium flux, FDSS; stronger effect = higher value; B-score at 10 µM; actives 0.63% (n = 310,000); AID 588675;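 active means plate-corrected calcium response at least 3 library SD above typical, normal starting fluorescence, not activating the receptor alone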;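 further: compound read alongside a low EC10 to EC30 dose of BAM8-22 agonist; peak minus trough fluorescence over baseline measured at the second addition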
MrgX1 allo conf: reconfirmed allosteric activator of human MrgX1 receptor. shares compounds with MrgX1 PAM. MrgX1-HEK293, Fluo-4 calcium fluorescence, FDSS. activation (ratio percentage), % at 10 µM. actives 13% (n = 1,200). AID 602413;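 active means ratio at least 3 SD above the weak peptide control, stable starting fluorescence, no direct agonism earlier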;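 further: compound followed by low BAM8-22 agonist challenge near EC20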
HEK293 Ca flux: MrgX1 antagonist counter-screen hit in parental HEK293 cells; shares compounds with MrgX1 antagonist; fluorescence ratio F(max-min)/F0 at 10 µM; Fluo-4 calcium fluorescence, FDSS; actives 2% (n = 4,000);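 active means duplicate-averaged calcium fluorescence ratio at least three times the standard deviation of buffer wells, a nonspecific response in parental cells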
HEK293 Ca counter: MrgX1 allosteric activator counter-screen hit in parental HEK293 cells. shares compounds with MrgX1 antagonist. parental HEK293 calcium flux, Fluo-4 fluorescence ratio; stronger effect = higher value. fluorescence ratio F(max-min)/F0 at 10 µM. actives 0.4% (n = 4,000). AID 624114;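 active means calcium fluorescence ratio, averaged over duplicates, at least 3 SD of the buffer-well ratio, meaning a nonspecific response in receptor-free cells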;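 further: untransfected parental HEK293 lacking MrgX1 used as counterscreen for MrgX1 allosteric activators; fluorescence change taken during the second addition on a kinetic imager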
HEK293 Ca cntr2: MrgX1 activator counter-screen hit in parental HEK293 cells. Fluo-4 calcium fluorescence (FDSS); stronger effect = higher value. fluorescence ratio F(max-min)/F0 at 10 µM. shares compounds with MrgX1 antagonist. actives 8.7% (n = 4,000);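 active means calcium fluorescence ratio at least three times the spread of buffer wells, meaning a non-specific response in parental cells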
* marks the source's active call; other numbers are inactive results; i = inactive; . = no result given. Most compounds without a hit are left out; they make up all but 3.5% or so of the library.

SMILES	RGS4 block	RGS4 pot	MrgX1 antagonist	MrgX1 agonist	MrgX1 PAM	MrgX1 allo conf	HEK293 Ca flux	HEK293 Ca counter	HEK293 Ca cntr2
NC(=O)C1CCN(C(=O)CCC(=O)c2ccc(Br)cc2)CC1	i	i	i	i	8.7*	i	i	i	i
CCOC(=O)c1[nH]cnc1C(=O)Nc1cccc(Cl)c1	i	i	i	i	i	.	.	.	.
CCn1c(=O)c(=O)n(CC)c2cc(S(=O)(=O)Nc3ccc(C)cc3)ccc21	i	i	i	i	11*	i	i	i	i
O=C(Cc1ccc(Br)cc1)N(Cc1ccccc1)c1ccccn1	i	i	i	i	7.3*	i	i	i	i
CC(C)Cc1ccc(C(C)C(=O)Nc2ccccc2O)cc1 (stereo not drawn)	i	i	i	i	7*	i	i	i	i
CC1CCCCC1NC(=O)c1cccc(S(=O)(=O)N2CCN(C)CC2)c1 (stereo not drawn)	i	i	i	i	i	.	.	.	.
O=C(COc1ccc(CO)cc1)Nc1ccc(F)cc1	i	i	i	i	i	.	.	.	.
CCCCCOc1ccc(N2C(=O)CC(N(O)c3ccccc3)C2=O)cc1 (stereo not drawn)	i	i	i	i	i	.	.	.	.
O=C(O)c1ccccc1Nc1cc(Cl)c2nonc2c1[N+](=O)[O-]	i	i	i	i	i	.	.	.	.
CCN(CC)S(=O)(=O)c1cc(Br)c(C)cc1OC	i	i	i	i	8.6*	i	i	i	i
S=C(NCc1cccnc1)Nc1cccc(Cl)c1	i	i	i	i	i	.	.	.	.
N#Cc1cc(-c2ccccc2)nnc1Sc1ccc(F)cc1	i	i	i	i	i	.	.	.	.
COc1cc(OC)cc(C(=O)NCCNc2nc3cc(C)cc(C)c3cc2C#N)c1	i	i	i	i	i	.	.	.	.
NCc1ccccc1	.	.	i	i	13*	i	i	i	i
CC(C)c1ccc(NC(=S)NNC(=O)c2cccs2)cc1	i	i	i	i	i	.	.	.	.
CC(C)c1ccccc1OCCCCN1CCCCC1	i	i	i	i	i	.	.	.	.
CCn1c(/N=C/c2ccccc2NS(=O)(=O)c2ccc(C)cc2)nc2ccccc21	.	.	i	i	14*	i	i	i	i
COc1ccc(-c2csc(NC(=O)CCCc3nc4ccccc4c(=O)[nH]3)n2)cc1OC	i	-7.4*	i	i	11*	i	i	i	i
CC(=O)NC(CC(=O)N(Cc1ccccc1)c1cccc(C)c1)c1ccccc1 (stereo not drawn)	i	i	i	i	8.6*	i	i	i	99*
O=C(CNCC1CCCO1)Nc1ccccc1N1CCCCCC1 (stereo not drawn)	i	i	i	i	6.9*	i	i	i	i
Cc1cc(/C=C2\SC(=S)N(Cc3ccco3)C2=O)c(C)n1-c1cccnc1	i	i	.	.	.	.	.	.	.
CCOc1cc(/C=N/NC(=O)c2ccc(CN3CCOCC3)cc2)ccc1OC	i	i	i	i	i	.	.	.	.
O=C(CSc1ccc(-c2ccncc2)nn1)N1CCCC1	i	i	i	i	13*	i	i	i	i
COCC(C)NCc1ccc(OC)c(Br)c1 (stereo not drawn)	i	i	i	i	i	.	.	.	.
COc1cc(C)c(NC(c2ccccc2)c2ccccc2)cc1OC	i	i	i	i	8.7*	i	i	i	i
SMILES	RGS4 block	RGS4 pot	MrgX1 antagonist	MrgX1 agonist	MrgX1 PAM	MrgX1 allo conf	HEK293 Ca flux	HEK293 Ca counter	HEK293 Ca cntr2
CC(=O)c1c(-c2ccc(C)cc2)nc2c3ccccc3ccn12	i	i	i	i	6.8*	16%*	i	i	i
COc1cccc(Nc2ncccc2C(=O)Nc2ccccc2)c1	i	i	i	i	7.6*	i	i	i	i
Cc1cc(NC2CCCC2)n2nc(C)c(-c3ccccc3)c2n1	i	i	i	i	6.8*	i	i	i	i
Cc1nn(C)c(Nc2ccc(Br)cc2)c1Br	i	i	i	i	8.2*	i	i	i	i
O=S(=O)(Nc1ncnc2c1oc1ccccc12)c1ccc(Cl)s1	i	i	i	i	19*	i	i	i	i
NC(=O)COC(=O)c1cccc(S(=O)(=O)N2CCCCC2)c1	i	i	i	i	11*	i	i	i	i
CC12COC3(C(=O)Nc4ccc(F)cc4)CC1CCC32C (stereo not drawn)	i	i	i	i	11*	i	i	i	i
NC(=O)c1ccc(NC(=O)CCc2nc3sc4c(c3c(=O)[nH]2)CCCC4)cc1	i	i	i	i	i	.	.	.	.
COc1ccc(C2(C(=O)Nc3ccc(OC)cc3OC)CCCC2)cc1	i	i	i	i	12*	i	i	i	i
O=C(C1CCCN(Cc2ccc3c(c2)OCO3)C1)N1CCCC1 (stereo not drawn)	i	i	i	i	i	.	.	.	.
Cc1cccc(OCC(=O)Nc2ccccc2N2CCCC2)c1C	i	i	i	i	26*	25%*	i	i	i
CCOc1ccc2oc(C(=O)N(CC)CC(=O)Nc3c(F)cccc3F)c(C)c2c1	i	i	i	i	i	.	.	.	.
CC(=O)N1CCSc2ccc(S(=O)(=O)NCCc3ccc(C)cc3)cc21	i	i	i	i	6.9*	i	i	i	i
O=C(NCCC1CCCCN1S(=O)(=O)c1ccccc1)C(=O)NCc1ccc(F)cc1 (stereo not drawn)	i	i	i	i	i	.	.	.	.

Screens deposited in PubChem by Johns Hopkins Ion Channel Center.
